Consider four molecules from article PMC3156442 (Molecular bioSystems, 2010).

For series [1], the system named is Jurkat cells. As to the kind of experiment: LDH release cytotoxicity. It counts as cell-based, human. The following applies: 10 μM, 37 °C; for Cytotoxicity by LDH release (in words): 10 min or 60 min. Summed up: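 Jurkat cells exposed to 10 μM lipopeptide at 37 °C for 10 or 60 min, then the plate was centrifuged at 250 × g for 4 min. Released LDH in the supernatant was read using tetrazolium substrate (RT, 30 min, dark) at 490 nm. Controls were spontaneous release, lysis-solution maximum, volume correction and medium background. % cytotoxicity = (experimental − spontaneous)/(maximum − spontaneous) × 100. Triplicate.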
Background: LDH in the medium is a marker of cell lysis.

Series [2] deals with Jurkat cells. The experiment in a line: Cellular uptake of FITC-labelled LPs by flow cytometry. The series is classed as cell-based, human. To be noted: 10 μM, 10 min, 37 °C. (In flow cytometry, cells or beads pass a laser one at a time.)

On to `CCCCCCCCCCCC(=O)NCCC(=O)N[C@@H](CCCNC(=N)N)C(=O)N[C@@H](CCCNC(=N)N)C(=O)N[C@@H](CCCNC(=N)N)C(=O)N[C@@H](CCCNC(=N)N)C(=O)N[C@@H](CCCNC(=N)N)C(=O)N[C@@H](CCCNC(=N)N)C(=O)N[C@@H](CCCNC(=N)N)C(=O)N[C@@H](CCCCNC(=S)Nc1ccc2c(c1)C(=O)OC21c2ccc(O)cc2Oc2cc(O)ccc21)C(N)=O` [C12R7], for which, in the series with Jurkat cells [1], the “Cytotoxicity by LDH release (in words)” value is “didn’t exhibit any significant toxicity”.
`CCCCCCCCCCCCCC(=O)NCCC(=O)N[C@@H](CCCNC(=N)N)C(=O)N[C@@H](CCCNC(=N)N)C(=O)N[C@@H](CCCNC(=N)N)C(=O)N[C@@H](CCCNC(=N)N)C(=O)N[C@@H](CCCNC(=N)N)C(=O)N[C@@H](CCCNC(=N)N)C(=O)N[C@@H](CCCNC(=N)N)C(=O)N[C@@H](CCCCNC(=S)Nc1ccc2c(c1)C(=O)OC21c2ccc(O)cc2Oc2cc(O)ccc21)C(N)=O` [C14R7]: the “Cytotoxicity by LDH release (in words)” value in the series on Jurkat cells [1] was “didn’t exhibit any significant toxicity”.
As for `CCCCCCCCCCCCCC(=O)NCCC(=O)N[C@H](CCCNC(=N)N)C(=O)N[C@H](CCCNC(=N)N)C(=O)N[C@H](CCCNC(=N)N)C(=O)N[C@H](CCCNC(=N)N)C(=O)N[C@H](CCCNC(=N)N)C(=O)N[C@H](CCCNC(=N)N)C(=O)N[C@H](CCCNC(=N)N)C(=O)N[C@H](CCCNC(=N)N)C(=O)N[C@H](CCCNC(=N)N)C(=O)N[C@H](CCCNC(=N)N)C(=O)N[C@H](CCCNC(=N)N)C(=O)N[C@@H](CCCCNC(=S)Nc1ccc2c(c1)C(=O)OC21c2ccc(O)cc2Oc2cc(O)ccc21)C(N)=O` [C14dR11], in the series with Jurkat cells [2], the “Signal intensity relative to C14R11 (C14R11 set as 1)” value was 5 fold. For the same molecule, the “Cytotoxicity (LDH release, % of maximum)” value with Jurkat cells [1] (60 min, triplicate, mean ± SD) is recorded as 5.97 ± 0.9%.
For `CCCCCCCCCCCCCCCC(=O)NCCC(=O)N[C@@H](CCCNC(=N)N)C(=O)N[C@@H](CCCNC(=N)N)C(=O)N[C@@H](CCCNC(=N)N)C(=O)N[C@@H](CCCNC(=N)N)C(=O)N[C@@H](CCCNC(=N)N)C(=O)N[C@@H](CCCNC(=N)N)C(=O)N[C@@H](CCCNC(=N)N)C(=O)N[C@@H](CCCCNC(=S)Nc1ccc2c(c1)C(=O)OC21c2ccc(O)cc2Oc2cc(O)ccc21)C(N)=O` [C16R7], the “Cytotoxicity by LDH release (in words)” value in the series on Jurkat cells [1] was “didn’t exhibit any significant toxicity”.
